# Test results taken from ChEMBL document CHEMBL1123626, “Novel irreversible ligands specific for "peripheral" type benzodiazepine receptors: (+/-)-, (+)-, and (-)-1-(2-chlorophenyl)-N-(1-methylpropyl)-N- (2-isothiocyanatoethyl)-3-isoquinolinecarboxamide and 1-(2-isothiocyanatoethyl)-7-chloro-1,3-dihydro-5-(4-chlorophenyl )-2H-1,4-benzodiazepin-2-one” (J Med Chem, 1987).
# Assays:
# [1] = Inhibition of [3H]-PK 11195 binding to Peripheral Benzodiazepine Receptor of rat kidney tissue (110 mg protein)
# Method in brief: (§1)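 Kidneys from male Sprague-Dawley rats (150-200 g), decapitated, were decapsulated, minced, and homogenized in ice-cold 50 mM potassium phosphate (pH 7.0). The homogenate was spun at 23000 g for 20 min at 4 °C and the pellet resuspended. Tritiated radioligand was used at 1 nM against six inhibitor concentrations in triplicate. IC50 and pseudo Hill coefficient are given as means of two experiments.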
# [2] = Inhibition of [3H]-Ro- 5-4864 binding to Peripheral Benzodiazepine Receptor of rat kidney (22 mg protein); method in brief: as §1
# [3] = Inhibition of [3H]-Ro- 5-4864 binding to Peripheral Benzodiazepine Receptor of rat kidney (110 mg protein); method in brief: as §1
# [4] = Inhibition of [3H]-PK 11195 binding to Peripheral Benzodiazepine Receptor of rat kidney tissue (22 mg protein); method in brief: as §1
# [5] = Inhibition of [3H]-PK 11195 binding to Peripheral Benzodiazepine Receptor of rat brain tissue (263 mg protein)
# [6] = Inhibition of [3H]-PK 11195 binding to Peripheral Benzodiazepine Receptor of rat kidney tissue (50 mg protein)
# [7] = Inhibition of [3H]-Ro- 5-4864 binding to Peripheral Benzodiazepine Receptor of rat brain (255 mg protein)
# [8] = Inhibition of [3H]-Ro- 5-4864 binding to Peripheral Benzodiazepine Receptor of rat kidney (62 mg protein)
# [9] = Inhibition of [3H]-PK 11195 binding to Peripheral Benzodiazepine Receptor of rat brain tissue (110 mg protein)
# Method in brief: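 Brain membrane binding used 1 nM tritiated radioligand, with six inhibitor concentrations each run in triplicate. Protein per assay was as specified. IC50 in nmol/L and pseudo Hill coefficient are reported as means of two independent experiments.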
IC50 [1],IC50 [2],IC50 [3],IC50 [4],IC50 [9],Compound,IC50 [5],IC50 [6],IC50 [7],IC50 [8]
3.5 nM l-1,1.2 nM l-1,2.9 nM l-1,1.6 nM l-1,–,CCC(C)N(CCN=C=S)C(=O)c1cc2ccccc2c(-c2ccccc2Cl)n1 (stereo in doubt; 11b),–,–,–,–
–,–,–,–,–,O=C1CN=C(c2ccc(Cl)cc2)c2cc(Cl)ccc2N1CCN=C=S,2.1 nM l-1,1.2 nM l-1,2.1 nM l-1,1.2 nM l-1
–,–,–,–,–,CCC(C)N(CCN=C=S)C(=O)c1cc2ccccc2c(-c2ccccc2Cl)n1 (racemic),15 nM l-1,2.9 nM l-1,3 nM l-1,2 nM l-1
–,2.9 nM l-1,6.3 nM l-1,3.9 nM l-1,10 nM l-1,"CCC(C)N(CCN=C=S)C(=O)c1cc2ccccc2c(-c2ccccc2Cl)n1 (single isomer, unassigned; (-))",–,–,–,–
